For experiment [1], the target named is T1, Hepatitis C virus serine protease, NS3/NS4A (Hepatitis C virus, UniProt A3EZI9+D2K2A8). Put plainly: Inhibition of HCV GT-1a NS3/4a protease using Ac-DE-D(Edans)-EE-Abu-c-[COO]-AS-K(Dabcy1)-NH2 preincubated for 1 hr followed by substrate addition. Type of experiment: protein complex, Hepatitis C virus subtype 1a.
The subject of experiment [2] is Hepatitis C virus. Description: Antiviral activity against HCV genotype 1b infected in human Huh7 cells incubated for 96 hrs by luciferase assay. Type of experiment: functional, organism-based, Hepacivirus hominis. The following applies: Huh-7, 96 h. In outline: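 Con1 (GT-1b) luciferase reporter replicon carrying the H77 (GT-1a) NS3 protease region, either WT or with A156T or D168A introduced by megaprimer mutagenesis. Cured Huh7 cells grown in DMEM with 10% heat-inactivated FBS and 0.1 mM non-essential amino acids. Cells electroporated with replicon RNA and kept with serially diluted inhibitor.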

For experiment [3], the system named is Hepatitis C virus. Put plainly: Antiviral activity against HCV genotype 1b harboring A156T mutant infected in human Huh7 cells incubated for 96 hrs by luciferase assay. Type of experiment: functional, organism-based, Hepacivirus hominis. The conditions noted are these: subtype 1b, Huh-7, 96 h. The method in brief: (§1)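 Con1 (GT-1b) luciferase reporter replicon carrying the H77 (GT-1a) NS3 protease region, with the mutation introduced by megaprimer site-directed mutagenesis. Cured Huh7 cells were grown in DMEM with 10% heat-inactivated FBS and 0.1 mM non-essential amino acids, electroporated with replicon RNA transcripts, and kept with serially diluted inhibitor. EC50 was taken directly from the inhibition curves.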

Experiment [4] relates to Hepatitis C virus. Description: Antiviral activity against HCV genotype 1b harboring D168A mutant infected in human Huh7 cells incubated for 96 hrs by luciferase assay. It counts as functional, organism-based, Hepacivirus hominis. The conditions noted are these: subtype 1b, Huh-7, 96 h. In outline: as §1
For experiment [5], the target named is T1, Hepatitis C virus serine protease, NS3/NS4A. Put plainly: Inhibition of HCV GT-3a NS3/4a protease using Ac-DE-D(Edans)-EE-Abu-c-[COO]-AS-K(Dabcy1)-NH2 preincubated for 1 hr followed by substrate addition. Type of experiment: protein-complex assay, Hepatitis C virus subtype 3a.

As for `CCC1(OC(=O)N[C@H]2CCCCC/C=C/[C@@H]3C[C@@]3(C(=O)NS(=O)(=O)C3(C)CC3)NC(=O)[C@@H]3C[C@@H](Oc4nc5cc(OC)ccc5nc4C)CN3C2=O)CCCC1`, the Ki in experiment [1] was found to be 1.3 nM. Moreover, the figures for the half-maximal effective concentration (EC50) in the experiment on Hepatitis C virus [2], with Hepatitis C virus [3] and in the experiment with Hepatitis C virus [4] were 1.6 nM, 8.3 nM and 4.7 nM, respectively.

Take `COc1ccc2nc(O[C@@H]3C[C@H]4C(=O)N[C@]5(C(=O)NS(=O)(=O)C6(C)CC6)C[C@H]5/C=C/CCCCC[C@H](NC(=O)OCC5(C)CC5)C(=O)N4C3)c(C(F)(F)F)nc2c1`: the affinity in experiment [1], expressed as Ki, was 2.9 nM. Also, the EC50 came out at 5.7 nM in the experiment with Hepatitis C virus [2], 41 nM with Hepatitis C virus [3] and 8.3 nM in the experiment on Hepatitis C virus [4].

`COc1ccc2nc(C)c(O[C@@H]3C[C@H]4C(=O)N[C@]5(C(=O)NS(=O)(=O)C6(C)CC6)C[C@H]5/C=C/CCCCC[C@H](NC(=O)OC5(C)CC5)C(=O)N4C3)nc2c1` gave a Ki in experiment [1] of 4.4 nM. The EC50 in the experiment with Hepatitis C virus [2] is 0.3 nM; with Hepatitis C virus [3], 12 nM; with Hepatitis C virus [4], 3.5 nM.

Regarding `COc1ccc2nc(C)c(O[C@@H]3C[C@H]4C(=O)N[C@]5(C(=O)NS(=O)(=O)C6(C)CC6)C[C@H]5/C=C/CCCCC[C@H](NC(=O)O[C@H](C)C(C)C)C(=O)N4C3)nc2c1`, the affinity in experiment [1] corresponds to a Ki of 1.5 nM. Besides, the values for the concentration for a half-maximal effect (EC50) with Hepatitis C virus [2], in the experiment with Hepatitis C virus [3] and with Hepatitis C virus [4] were 0.3 nM, 7.7 nM and 1.9 nM, respectively.

In turn, `COc1ccc2nc(O[C@@H]3C[C@H]4C(=O)N[C@]5(C(=O)NS(=O)(=O)C6(C)CC6)C[C@H]5/C=C/CCCCC[C@H](NC(=O)OC5(C)CC5)C(=O)N4C3)c(C(F)(F)F)nc2c1` yielded an inhibition constant (Ki) in experiment [1] of 11 nM. Further, the EC50 in the experiment with Hepatitis C virus [2] was 5.8 nM; in the experiment on Hepatitis C virus [3], 99 nM; in the experiment with Hepatitis C virus [4], 14 nM.

As for `COc1ccc2nc(C)c(O[C@@H]3C[C@H]4C(=O)N[C@]5(C(=O)NS(=O)(=O)C6(C)CC6)C[C@H]5/C=C/CCCCC[C@H](NC(=O)OC5CC(F)(F)C5)C(=O)N4C3)nc2c1`, the affinity in experiment [1], expressed as Ki, was 0.6 nM. Also, the EC50 in the experiment with Hepatitis C virus [2] stood at 0.6 nM; with Hepatitis C virus [3], 5.3 nM; in the experiment with Hepatitis C virus [4], 4.1 nM.

In turn, `COc1ccc2nc(O[C@@H]3C[C@H]4C(=O)N[C@]5(C(=O)NS(=O)(=O)C6(C)CC6)C[C@H]5/C=C/CCCCC[C@H](NC(=O)O[C@H](C)C5CC5)C(=O)N4C3)c(C(F)(F)F)nc2c1` yielded a Ki in experiment [1] of 12 nM. Further, the EC50 came to 2.6 nM with Hepatitis C virus [2], 44 nM with Hepatitis C virus [3] and 19 nM in the experiment with Hepatitis C virus [4].

Regarding `COc1ccc2nc(O[C@@H]3C[C@H]4C(=O)N[C@]5(C(=O)NS(=O)(=O)C6(C)CC6)C[C@H]5/C=C/CCCCC[C@H](NC(=O)OCC(C)(C)C)C(=O)N4C3)c(C(F)(F)F)nc2c1`, the Ki in experiment [1] was found to be 2.9 nM. Also, the EC50 with Hepatitis C virus [2] was found to be 4.9 nM; with Hepatitis C virus [3], 158 nM; in the experiment on Hepatitis C virus [4] it was 14 nM.

For the molecule `COc1ccc2nc(C)c(O[C@@H]3C[C@H]4C(=O)N[C@]5(C(=O)NS(=O)(=O)C6(C)CC6)C[C@H]5/C=C/CCCCC[C@H](NC(=O)OC(C)C)C(=O)N4C3)nc2c1`, in experiment [1], the Ki is 2.1 nM. This counts as single-digit nanomolar.

In the case of `COc1ccc2nc(C)c(O[C@@H]3C[C@H]4C(=O)N[C@]5(C(=O)NS(=O)(=O)C6(C)CC6)C[C@H]5/C=C/CCCCC[C@H](NC(=O)OC5CCCC5)C(=O)N4C3)nc2c1`, the Ki in experiment [5] came to 120 nM; in experiment [1], 1.1 nM. For the same molecule, the results for the concentration giving a half-maximal response (EC50) with Hepatitis C virus [2] and with Hepatitis C virus [4] were 0.1 nM and 1.9 nM, respectively.

In the case of `COc1ccc2nc(C)c(O[C@@H]3C[C@H]4C(=O)N[C@]5(C(=O)NS(=O)(=O)C6(C)CC6)C[C@H]5/C=C/CCCCC[C@H](NC(=O)OC5(C)CCC5)C(=O)N4C3)nc2c1`, in experiment [1], the affinity, expressed as Ki, was 1.4 nM. Moreover, the EC50 in the experiment with Hepatitis C virus [2] was determined as 0.5 nM; in the experiment with Hepatitis C virus [3], 4.2 nM; with Hepatitis C virus [4], 3.4 nM.

In experiment [1], `COc1ccc2nc(C)c(O[C@@H]3C[C@H]4C(=O)N[C@]5(C(=O)NS(=O)(=O)C6(C)CC6)C[C@H]5/C=C/CCCCC[C@H](NC(=O)O[C@@H](C)C(F)(F)F)C(=O)N4C3)nc2c1` gave a Ki of 0.7 nM. Besides, the EC50 in the experiment with Hepatitis C virus [2] was found to be 0.8 nM; in the experiment on Hepatitis C virus [3], 8.1 nM.

The molecule `COc1ccc2nc(C)c(O[C@@H]3C[C@H]4C(=O)N[C@]5(C(=O)NS(=O)(=O)C6(C)CC6)C[C@H]5/C=C/CCCCC[C@H](NC(=O)O[C@@H](C)C(C)C)C(=O)N4C3)nc2c1` gave a Ki in experiment [1] of 1.9 nM. Further, the concentration for a half-maximal effect (EC50) in the experiment on Hepatitis C virus [2] was 0.6 nM; in the experiment on Hepatitis C virus [3], 7 nM; with Hepatitis C virus [4], 3.6 nM.

In the case of `COc1ccc2nc(O[C@@H]3C[C@H]4C(=O)N[C@]5(C(=O)NS(=O)(=O)C6(C)CC6)C[C@H]5/C=C/CCCCC[C@H](NC(=O)O[C@@H]5CCC[C@H]5F)C(=O)N4C3)c(C(F)(F)F)nc2c1`, the Ki in experiment [1] came to 8 nM. Besides, the half-maximal effective concentration (EC50) was 0.2 nM with Hepatitis C virus [2], 35 nM in the experiment with Hepatitis C virus [3] and 2.3 nM in the experiment on Hepatitis C virus [4].

With `COc1ccc2nc(C)c(O[C@@H]3C[C@H]4C(=O)N[C@]5(C(=O)NS(=O)(=O)C6(C)CC6)C[C@H]5/C=C/CCCCC[C@H](NC(=O)O[C@@H](C)C5CC5)C(=O)N4C3)nc2c1`, the Ki in experiment [1] stood at 1.8 nM. The EC50 in the experiment on Hepatitis C virus [2] stood at 5.3 nM; in the experiment on Hepatitis C virus [3], 128 nM; with Hepatitis C virus [4], 10 nM.

Consider `COc1ccc2nc(O[C@@H]3C[C@H]4C(=O)N[C@]5(C(=O)NS(=O)(=O)C6(C)CC6)C[C@H]5/C=C/CCCCC[C@H](NC(=O)OCC5(C(F)(F)F)CC5)C(=O)N4C3)c(C(F)(F)F)nc2c1`, for which the affinity in experiment [1] corresponds to a Ki of 3.5 nM. Also, the results for the EC50 in the experiment with Hepatitis C virus [2], in the experiment with Hepatitis C virus [3] and in the experiment with Hepatitis C virus [4] were 1.2 nM, 43 nM and 4.6 nM, respectively.

Regarding `CCc1nc2ccc(OC)cc2nc1O[C@@H]1C[C@H]2C(=O)N[C@]3(C(=O)NS(=O)(=O)C4CC4)C[C@H]3/C=C/CCCCC[C@H](NC(=O)OC(C)(C)C)C(=O)N2C1`, the EC50 in the experiment with Hepatitis C virus [4] is 6.3 nM.

`COc1ccc2nc(C)c(O[C@@H]3C[C@H]4C(=O)N[C@]5(C(=O)NS(=O)(=O)C6(C)CC6)C[C@H]5/C=C/CCCCC[C@H](NC(=O)OCC5(C)CC5)C(=O)N4C3)nc2c1` registered a Ki in experiment [1] of 0.7 nM. The EC50 with Hepatitis C virus [2] came out at 0.8 nM; in the experiment on Hepatitis C virus [3], 8.5 nM; in the experiment with Hepatitis C virus [4], 3.8 nM.

In experiment [1], `COc1ccc2nc(O[C@@H]3C[C@H]4C(=O)N[C@]5(C(=O)NS(=O)(=O)C6(C)CC6)C[C@H]5/C=C/CCCCC[C@H](NC(=O)OC5CC(F)(F)C5)C(=O)N4C3)c(C(F)(F)F)nc2c1` returned a Ki of 11 nM. Further, the EC50 with Hepatitis C virus [2] turned out to be 3.2 nM; in the experiment with Hepatitis C virus [3], 35 nM; in the experiment with Hepatitis C virus [4], 6.9 nM.

In turn, `COc1ccc2nc(O[C@@H]3C[C@H]4C(=O)N[C@]5(C(=O)NS(=O)(=O)C6(C)CC6)C[C@H]5/C=C/CCCCC[C@H](NC(=O)OCC(C)C)C(=O)N4C3)c(C(F)(F)F)nc2c1` registered an inhibition constant (Ki) in experiment [1] of 4 nM. Moreover, the EC50 in the experiment with Hepatitis C virus [2] is 4.8 nM; in the experiment on Hepatitis C virus [3] it was 91 nM; with Hepatitis C virus [4] it was 15 nM.

The molecule `COc1ccc2nc(O[C@@H]3C[C@H]4C(=O)N[C@]5(C(=O)NS(=O)(=O)C6(C)CC6)C[C@H]5/C=C/CCCCC[C@H](NC(=O)O[C@H](C)C(C)C)C(=O)N4C3)c(C(F)(F)F)nc2c1` yielded a Ki in experiment [1] of 3 nM. Also, the figures for the concentration giving a half-maximal response (EC50) in the experiment with Hepatitis C virus [2], in the experiment with Hepatitis C virus [3] and with Hepatitis C virus [4] were 2.1 nM, 45 nM and 6.3 nM, respectively.

Molecule `COc1ccc2nc(C)c(O[C@@H]3C[C@H]4C(=O)N[C@]5(C(=O)NS(=O)(=O)C6(C)CC6)C[C@H]5/C=C/CCCCC[C@H](NC(=O)O[C@H](C)C5CC5)C(=O)N4C3)nc2c1` yielded a Ki in experiment [1] of 1.5 nM. In addition, the concentration giving a half-maximal response (EC50) with Hepatitis C virus [2] came out at 0.3 nM; with Hepatitis C virus [3] it was 11 nM; with Hepatitis C virus [4], 3.7 nM.

Source of the values: ChEMBL document CHEMBL4828740, “Discovery of Quinoxaline-Based P1-P3 Macrocyclic NS3/4A Protease Inhibitors with Potent Activity against Drug-Resistant Hepatitis C Virus Variants” (J Med Chem, 2021).
